This note sets out measurements from ChEMBL document CHEMBL4732178, “Dioxotriazine derivatives as a new class of P2X receptor antagonists: Identification of a lead and initial SAR studies” (Bioorg Med Chem Lett, 2021).

As usually defined, the bioavailability is dose-corrected exposure relative to a reference, in per cent. As usually defined, the half-life is the time in which the quantity being followed falls by half. The low end stands for rapid decline, the high end for slow decline. As usually defined, the AUC is concentration integrated over time. Higher therefore signals high exposure. In general, Cmax refers to the highest concentration seen after dosing.

The nature of series [1]: Microsomal stability in human liver microsomes assessed as parent compound remaining incubated for 30 mins in presence or absence of NADPH generating system. To be noted: read-out: Stabilty. The format is ADME, Microsome. The gist of the method: (§1)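 Compound incubated 30 min at 37 °C with human or rat liver microsomes (0.5 mg protein/mL), with or without NADPH-generating system; percent parent remaining reported.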
On the technique in general: Liver microsomes are a subcellular fraction often used to study metabolism.

A short description of series [2]: Microsomal stability in rat liver microsomes assessed as parent compound remaining incubated for 30 mins in presence or absence of NADPH generating system. To be noted: read-out: Stabilty. Type of series: ADME, Microsome. The procedure, abridged: as §1
Series [3] can be described thus: Clearance in rat at 0.5 mg/kg, iv or 1 mg/kg, po. To be noted: in vivo. The format is ADME, organism-based.
A short description of series [4]: Oral bioavailability in rat or 1 mg/kg. The format is ADME, organism-based. The conditions noted are these: in vivo.
A short description of series [5]: Half life in rat at 0.5 mg/kg, iv or 1 mg/kg, po. The format is ADME, organism-based. The conditions noted are these: in vivo.
Series [6] in a line: AUC in rat at 3 mg/kg, po. The format is ADME, organism-based. Details: dose 3 mg/kg. The conditions noted are these: in vivo.
Series [7] is described as follows: Cmax in rat at 3 mg/kg, po. Type of series: ADME, organism-based. Further details: route oral, dose 3 mg/kg. To be noted: in vivo.
The nature of series [8]: Oral bioavailability in rat at 3 mg/kg. The conditions noted are these: in vivo. The format is ADME, organism-based.
Series [9] is described as follows: Half life in rat at 1 mg/kg, iv or 3 mg/kg, po. The format is ADME, organism-based. To be noted: in vivo.
Series [10] is described as follows: Clearance in rat at 1 mg/kg, iv or 3 mg/kg, po. The format is ADME, organism-based. The conditions noted are these: in vivo.

As to `CC(C)Oc1ccc(Nc2nc(=O)n(CCCCO)c(=O)n2Cc2ccc(Cl)cc2)cc1F`, the results for the remaining at 0.5 h in series [1] and in [2] were 59% and 36%, respectively.

With `CC(C)Oc1ccc(Nc2nc(=O)c(CC(=O)O)cn2Cc2ccc(Cl)cc2)cc1Cl`, the clearance in [3] was 8.3 mL/min/kg. The same compound returned a bioavailability in [4] of 79.9%. Also, the half-life in [5] is 1.8 h.

Consider `CC(C)Oc1ccc(Nc2nc(=O)n(CCO)c(=O)n2Cc2ccc(Cl)cc2)cc1F`, for which the remaining at 0.5 h in series [1] is 92%; in series [2], 60%.

Turning to `CC(C)Oc1ccc(Nc2nc(=O)n(CCCC(=O)O)c(=O)n2Cc2ccc(Cl)cc2)cc1F`, the remaining at 0.5 h in series [1] was 106%; in series [2], 103%.

In the case of `CC(C)Oc1ccc(Nc2nc(=O)n(C(C)C)c(=O)n2Cc2ccc(Cl)cc2)cc1F`, the results for the remaining at 0.5 h in series [1] and in [2] were 36% and 49%, respectively.

Regarding `CC(C)Oc1ccc(/N=c2\[nH]c(=O)n(CC(=O)O)c(=O)n2Cc2ccc(Cl)cc2)cc1Cl`, in series [3], the clearance is 1.7 mL/min/kg. Moreover, the bioavailability in [4] was 71.2%. The same compound showed a half-life in series [5] of 2.1 h.

As for `CC(C)Oc1ccc(Nc2nc(=O)n(CC(C)(C)C(=O)O)c(=O)n2Cc2ccc(Cl)cc2)cc1F`, in series [6], the AUC was 6990 ng·h/mL. The concentration in series [7] peaked (Cmax) at 1260 ng/mL. For the same compound, in series [8], the bioavailability stood at 47.3%. In [9], this compound had a half-life of 9.6 h. This compound gave a clearance in series [10] of 3 mL/min/kg.

`CNC(=O)CCn1c(=O)nc(Nc2ccc(OC(C)C)c(F)c2)n(Cc2ccc(Cl)cc2)c1=O`: the remaining at 0.5 h in series [1] was 86%; in series [2] it was 30%.

For the compound `CC(C)Oc1ccc(Nc2nc(=O)[nH]c(=O)n2Cc2ccc(Cl)cc2)cc1F`, the results for the remaining at 0.5 h in series [1] and in series [2] were 78% and 54%, respectively.

For the compound `CC(C)Oc1ccc(Nc2nc(=O)n(CC(=O)O)c(=O)n2Cc2ccc(Cl)cc2)cc1F`, the remaining at 0.5 h was 99% in [1] and 97% in [2].

On to `CC(C)Oc1ccc(Nc2nc(=O)n(Cc3ccccc3)c(=O)n2Cc2ccc(Cl)cc2)cc1F`, for which the remaining at 0.5 h was 21% in [1] and 1% in series [2].

As to `CC(C)Oc1ccc(Nc2nc(=O)n(CCC#N)c(=O)n2Cc2ccc(Cl)cc2)cc1F`, the remaining at 0.5 h in series [1] amounted to 59%; in [2] it was 30%.

Turning to `CC(=O)NCCn1c(=O)nc(Nc2ccc(OC(C)C)c(F)c2)n(Cc2ccc(Cl)cc2)c1=O`, the remaining at 0.5 h is 45% in series [1] and 1% in [2].

The compound `Cc1ccc(Cn2c(Nc3ccc(OC(C)C)c(Cl)c3)nc(=O)n(CCC(=O)O)c2=O)cc1` came in with an AUC in series [6] of 14300 ng·h/mL. In series [8], this compound displayed a bioavailability of 71.8%. The compound further showed a half-life in series [9] of 1.6 h. This compound had a clearance in series [10] of 2.7 mL/min/kg.

With `CC(C)Oc1ccc(Nc2cc(=O)n(CCC(=O)O)c(=O)n2Cc2ccc(Cl)cc2)cc1Cl`, the clearance in [3] is 2.1 mL/min/kg. This compound displayed a bioavailability in series [4] of 61.5%. This compound also had a half-life in series [5] of 2.2 h.

For `CCn1c(=O)nc(Nc2ccc(OC(C)C)c(F)c2)n(Cc2ccc(Cl)cc2)c1=O`, the remaining at 0.5 h worked out at 86% in series [1] and 42% in series [2].

In series [6], `COc1cc(C(C)C)c(Oc2cnc(NC(CO)CO)nc2N)cc1I` gave an AUC of 369 ng·h/mL. Besides, the Cmax in [7] was determined as 118 ng/mL. In [8], this compound yielded a bioavailability of 30.3%. The compound also showed a half-life in [9] of 1.1 h. The same compound yielded a clearance in series [10] of 42 mL/min/kg.

For `CCCn1c(=O)nc(Nc2ccc(OC(C)C)c(F)c2)n(Cc2ccc(Cl)cc2)c1=O`, the remaining at 0.5 h came to 36% in [1] and 35% in [2].

As for `CC(C)Oc1ccc(Nc2nc(=O)n(CC#N)c(=O)n2Cc2ccc(Cl)cc2)cc1F`, the remaining at 0.5 h in series [1] is 68%; in [2] it was 41%.

For the compound `CC(=O)NCCCn1c(=O)nc(Nc2ccc(OC(C)C)c(F)c2)n(Cc2ccc(Cl)cc2)c1=O`, the remaining at 0.5 h was determined as 47% in [1] and 15% in series [2].

For `CC(C)Oc1ccc(Nc2nc(=O)n(CCCO)c(=O)n2Cc2ccc(Cl)cc2)cc1F`, the remaining at 0.5 h in series [1] came to 82%; in [2] it was 29%.

Compound `CC(C)Oc1ccc(Nc2nc(=O)n(C(C)C)c(=O)n2Cc2ccc(Cl)cc2)cc1` showed a clearance in series [3] of 23.9 mL/min/kg. The bioavailability in series [4] turned out to be 25.2%.

On to `CC(C)Oc1ccc(Nc2nc(=O)n(CCC(N)=O)c(=O)n2Cc2ccc(Cl)cc2)cc1F`, for which the values for the remaining at 0.5 h in series [1] and in [2] were 94% and 61%, respectively.

For the compound `CC(C)Oc1ccc(Nc2nc(=O)n(CCC(=O)O)c(=O)n2Cc2ccc(Cl)cc2)cc1F`, the remaining at 0.5 h in series [1] turned out to be 92%; in series [2], 99%.

Consider `CC(=O)n1c(=O)nc(Nc2ccc(OC(C)C)c(F)c2)n(Cc2ccc(Cl)cc2)c1=O`, for which the remaining at 0.5 h was 0% in series [1] and 2% in series [2].

`CC(C)Oc1ccc(Nc2nc(=O)n(CCC(=O)O)c(=O)n2Cc2ccc(Cl)cc2)cc1Cl`: in series [3], the clearance worked out at 0.5 mL/min/kg. The compound also had a bioavailability in [4] of 43.2%. Moreover, in series [5], the half-life was 6 h.
